Laboratory results: article PMC6679956 (Journal of medicinal chemistry, 2019)
Blank lines part the entries; values can stand above or below the compound they belong to.

Tests used:
m^7GDP-bound eIF4E = m^7GDP-bound eIF4E (Homo sapiens, UniProt P06730); assay: SPR binding kinetics of peptides to immobilized eIF4E
[1] = Peptide helicity by CD spectroscopy; format: physicochemical
Procedure, shortened: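 Test peptides at 100 μM in 5 mM sodium phosphate, pH 7.4, equilibrated at 10, 15, 20, 25 and 30 °C. Spectra recorded from 180 to 260 nm: 0.1 nm step, 50 nm/s, five accumulations, 1 s response, 5 nm bandwidth, 0.1 cm path. α-Helical content calculated from previously reported equations. Triplicate analyses per peptide.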

[2] = SPR, 25 °C, 1.0 M versus 225 mM salt

Chain of m^7GDP-bound eIF4E (P06730 whole entry): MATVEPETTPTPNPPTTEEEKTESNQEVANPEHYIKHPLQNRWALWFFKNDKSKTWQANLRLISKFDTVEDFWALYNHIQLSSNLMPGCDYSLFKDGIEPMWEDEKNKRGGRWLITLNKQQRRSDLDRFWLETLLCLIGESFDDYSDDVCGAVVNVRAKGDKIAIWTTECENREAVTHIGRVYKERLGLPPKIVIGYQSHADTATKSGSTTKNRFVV

Compound: CC(=O)N[C@@H](CCCCN)C(=O)N[C@@H](CCCCN)C(=O)N[C@@H](CCCNC(=N)N)C(=O)N[C@@H](Cc1ccc(O)cc1)C(=O)N[C@@H](CC(=O)O)C(=O)N[C@@H](CCCNC(=N)N)C(=O)N[C@@H](CCC(=O)O)C(=O)N[C@@H](Cc1ccccc1)C(=O)N[C@@H](CC(C)C)C(=O)N[C@@H](CC(C)C)C(=O)NCC(=O)N[C@@H](Cc1ccccc1)C(=O)N[C@@H](CCC(N)=O)C(=O)N[C@@H](Cc1ccccc1)C(N)=O [eIF4G]
kd with increasing salt concentration (m^7GDP-bound eIF4E; SPR, 25 °C, running buffer salt 225 to 1000 mM): 0.046 to 0.27 s⁻¹
kinetic advantage (ka) of eIF4G peptide over both 4E-BP1 peptides (m^7GDP-bound eIF4E; SPR, at most temperatures, particularly the higher ones): ~ 2 fold

helicity over the temperatures tested ([1]; 100 μM, 10 to 30 °C): 15–19%
helicity in the presence of TFE ([1]; 5 mM sodium phosphate buffer pH 7.4, 25 °C, 100 μM peptide, with 2,2,2-trifluoroethanol): 37%
Compound: CC[C@H](C)[C@H](NC(=O)[C@H](CCCNC(=N)N)NC(=O)[C@@H](NC(=O)CNC(C)=O)[C@@H](C)O)C(=O)N[C@H](C(=O)N[C@@H](Cc1ccc(O)cc1)C(=O)N[C@@H](CC(=O)O)C(=O)N[C@@H](CCCNC(=N)N)C(=O)N[C@@H](CCCCN)C(=O)N[C@@H](Cc1ccccc1)C(=O)N[C@@H](CC(C)C)C(=O)N[C@@H](CCSC)C(=O)N[C@@H](CCC(=O)O)C(=O)N[C@@H](CS)C(=O)N[C@@H](CCCNC(=N)N)C(=O)N[C@@H](CC(N)=O)C(N)=O)[C@@H](C)CC [4E-BP1]

fold decrease in Kd with increasing salt concentration (m^7GDP-bound eIF4E; [2]): 4 fold
fold decrease in kd with increasing salt concentration (m^7GDP-bound eIF4E; [2]): 48 fold
kon (m^7GDP-bound eIF4E; pH 7.5, read-out: association rate ka): 2e+06 ± 100000 M⁻¹ s⁻¹
koff (m^7GDP-bound eIF4E; pH 7.5, read-out: dissociation rate kd): 0.123 ± 0.014 s⁻¹
Compound: Ac-KKRYSREQLLGL-NH2 [Linear sTIP-04]
